High-throughput results (PubChem)
CHO parental Ca = signal in parental CHO cells, OX1R antagonist counter-screen; parental CHO-K1, ATP-induced calcium, Fluo-8 fluorescence; inhibition, % at 5.6 µM; 0.63% of 330,000 active; AID 463079;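 active = inhibition above that plate's mean sample inhibition plus 3 SD, cut at about 26% in these data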;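 also: 0% = ATP-challenged DMSO wells and 100% = DMSO wells without ATP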
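material = parental CHO cells | also added = ATP as calcium-mobilizing challenge | dosing = single point at 5.6 µM | detection = intracellular calcium via Fluo-8 no-wash fluorescent dye | read-out = % inhibition | benchmarks = low control ATP plus DMSO, high control DMSO only | repeats = one well per compound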
OX1R antag-1 = antagonists of human orexin 1 receptor; O43613; CHO/OX1R cells, Fluo-8 calcium fluorescence, orexin A; inhibition, % at 5 µM; 0.43% of 330,000 active; AID 434989;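 active = inhibition above its plate's threshold, mean inhibition of all tested compounds on the plate plus 3 SD, cut at about 37% in these data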;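 also: 0% = orexin A challenge wells and 100% = SB-334867-A antagonist wells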
TAAR1 antagonist = antagonists of human TAAR1. 1.5% of 360,000 active. inhibition, % at 3 µM. Q96RJ0. CHO RD-HGA16 TAAR1, Fluo-8 calcium fluorescence, antagonist;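 active = inhibition above a per-plate cutoff, the mean inhibition of test compounds on that plate plus 3 SD, cut at about 49% in these data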;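 also: 0% = DMSO plus EC80 beta-PEA response and 100% = DMSO alone without agonist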
Target sequence (Q96RJ0 whole entry, looked up): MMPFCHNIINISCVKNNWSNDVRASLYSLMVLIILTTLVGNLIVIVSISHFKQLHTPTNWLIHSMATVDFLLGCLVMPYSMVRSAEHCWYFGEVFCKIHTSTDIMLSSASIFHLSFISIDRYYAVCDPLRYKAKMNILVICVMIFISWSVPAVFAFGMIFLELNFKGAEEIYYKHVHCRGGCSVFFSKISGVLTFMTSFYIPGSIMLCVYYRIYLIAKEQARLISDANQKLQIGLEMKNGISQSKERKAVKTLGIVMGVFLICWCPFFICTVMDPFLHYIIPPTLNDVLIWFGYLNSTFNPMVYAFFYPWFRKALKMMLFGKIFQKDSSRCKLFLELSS
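Test system: hTAAR1-expressing CHO RD-HGA16 cells, Gα16-coupled; Probe or stimulus: EC80 β-phenethylamine stimulus; Compound dosing: single nominal final test compound concentration of 3 µM; Timing: 140 s kinetic read after compound, 140 s after agonist; Signal: Fluo-8 calcium-sensitive fluorescence; Measure: % inhibition of agonist calcium response; Controls: DMSO and EC80 PEA controls.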
OX1R antag-2 = OX1R (human) antagonism; inhibition, % at 6.6 µM; AID 485270; 1.8% of 330,000 active; O43613; OX1R-expressing cells, FRET antagonist read-out; in the data active = inhibition mostly above about 38%, no sharp cut-off; inactive = mostly below about 40%;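 also: 0% = agonist challenge alone and 100% = reference antagonist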
TAAR1 agonist = agonists of human TAAR1 | activation, % at 3 µM | Q96RJ0 | 0.99% of 360,000 active | AID 624467 | CHO RD-HGA16 TAAR1, Fluo-8 calcium fluorescence; vehicle wells 0%, saturating PEA agonist 100%;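 active = activation above the mean activation of all test compounds in the run plus 3 SD, cut at about 38% in these data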
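Benchmarks: low control DMSO, high control PEA (EC100); System: CHO RD-HGA16 cells carrying human TAAR1 plus Gα16; Detection: Fluo-8 fluorescence, 5 s baseline then 140 s kinetic read; Schedule: 17-24 h plating, Fluo-8 75 min 37 °C, 30 min RT; Read-out basis: % activation from peak over basal fluorescence ratio, DMSO-to-PEA scaled.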
The depositor's hits bear a star; / = no result given. Shown are actives, neighbours in structure and some others; about 4% of the full set was active somewhere.

SMILES	CHO parental Ca	OX1R antag-1	TAAR1 antagonist	OX1R antag-2	TAAR1 agonist
CN1C(=O)C(CC(=O)Nc2ccc(F)cc2)N(CCCc2ccccc2)C1=S (stereo not drawn)	4	48*	16	52	26
C=CC[C@@H](CC(=O)N[C@@H](CO)Cc1ccccc1)C(=O)N[C@H](COC(=O)[C@@H](CC=C)CC(=O)OC(C)(C)C)Cc1ccccc1	-3	-4	-3	4	0
CN(CC(=O)Nc1cccc(F)c1)C(=O)c1ccc2c(c1)CC(c1ccccc1)OC2=O (stereo not drawn)	/	/	58*	/	19
COc1cc([N+](=O)[O-])c2ncsc2c1	-11	-7	-9	69*	1
C[C@@]12C(=O)N(c3ccccc3)C(=O)N1[C@@H]1c3ccccc3OC[C@@H]1[C@H]2c1ccccc1	-10	-10	55*	8	6
CCS(=O)c1ccccc1C(=O)OCC(=O)Nc1ccc2ccccc2c1 (stereo not drawn)	39*	-11	30	9	8
CCC(C)CCN1C(Nc2ccccc2)=NC[C@@H]1C (stereo partly drawn)	-19	-10	-3	23	8
CCN(Cc1ccccc1)S(=O)(=O)c1cn(C)cn1	-1	-2	-16	22	1
CC1Cc2ccccc2N1C(=O)COC(=O)c1ccc([N+](=O)[O-])o1 (stereo not drawn)	-5	5	9	40*	2
COCCOC(=O)c1[nH]c2c(c1C)C(=O)CC(c1ccccc1)C2 (stereo not drawn)	42*	-6	/	27	/
CCOC(=O)c1cccc(NC(=O)c2ccc(N(C)C)cc2)c1	-14	-11	-7	29	1
CCN(CC)S(=O)(=O)c1ccc2oc(SCc3ccc(F)cc3)nc2c1	40*	20	55*	29	11
O=C(NCc1ccccc1)/C(=C/c1cccc([N+](=O)[O-])c1)NC(=O)c1ccco1	-9	-12	-16	11	0
COC(=O)C1=C(C)NC(C)=C(C(=O)OCCN(C)Cc2ccccc2)C1c1cccc([N+](=O)[O-])c1 (stereo not drawn)	-20	-43	49*	22	-1
CC[C@H](C)[C@H](NC(=O)c1ccc(Cl)cc1)C(=O)OCC(=O)c1ccc2c(c1)NC(=O)CO2	83*	59*	43	20	10
COc1ccc(/C(C)=N/NC(=O)c2ccccc2OCc2ccccc2)c(OC)c1	-33	-33	30	17	8
NS(=O)(=O)c1ccc(CCNC(=O)CSc2ccsc2[N+](=O)[O-])cc1	-18	-13	9	44*	4
CC(C)(C)S(=O)N1C[C@@H]2CC(=O)C(CCO)=C2[C@H]1CCO (stereo partly drawn)	/	/	-1	/	8
Cc1nc2ccc(C(=O)N3c4ccccc4N=C(c4ccc5c(c4)OCO5)C3C(=O)NCc3ccccc3)cc2[nH]1 (stereo not drawn)	/	/	-10	/	1
CCC(CC)CN1CCC(CN2C(=S)NC[C@@H]2Cc2ccccc2)CC1	/	/	-14	/	1
C=CC[C@H](CC(=O)OC(C)(C)C)C(=O)OC[C@@H]1CCCN1C(=O)[C@@H](CC=C)CC(=O)N[C@H](CO)Cc1ccccc1	-21	-27	27	6	11
CCCCN(Cc1ccccc1)S(=O)(=O)c1ccc2[nH]c(=O)oc2c1	-16	5	49*	25	13
O=C(Nc1ccc(Cl)cc1)OC[C@@H]1CSCCS(=O)(=O)N1	/	/	22	/	10
CCc1nc2c(OCc3ccc(OC(F)F)cc3)cccn2c1N(C)C(=O)c1cccs1	/	/	6	/	1
O=[N+]([O-])c1ccc(NC(=S)NCCc2ccccc2)cc1	51*	6	-6	47*	14
SMILES	CHO parental Ca	OX1R antag-1	TAAR1 antagonist	OX1R antag-2	TAAR1 agonist
O=C(NCc1ccncc1)C(=O)N/N=C/c1ccc(OCc2ccccc2)cc1	-4	-4	-10	12	6
CCc1cccc2c(C(=O)COC(=O)/C=C/c3ccccc3OC)c[nH]c12	-14	-5	-15	63*	0
O=S(=O)(Nc1ccccc1OC(F)F)c1ccc(S(=O)(=O)N2CCCC2)cc1	-11	8	12	31*	1
N=c1c(C(=O)NCc2ccco2)cc2c(=O)n3ccccc3nc2n1C1CCCC1	-6	-18	-19	54*	-1
CCS(=O)(=O)c1ccc(-c2cccc(NC(=O)COc3ccc(Cl)cc3)c2)nn1	-6	9	49*	13	8
CCC(C(=O)OCC(=O)C1(O)CCC2C3CCC4=CC(=O)CCC4(C)C3C(O)CC21C)C(C)C (stereo not drawn)	/	/	62*	/	14
CCN(CC)c1ccc(NC(=O)c2cc3c(OC)cccc3[nH]2)cc1	-25	-6	-13	40*	-4
O=C1CCCN1CCCNc1nc(NCc2ccccc2)nc2ccsc12	/	/	105*	/	129*
COc1ccccc1C(=O)NCC(=O)N/N=C/c1cc(Br)ccc1OCc1ccccc1	-10	-18	49*	33	5
CCC(C)Sc1cccc(-c2nc3ccc(Cl)cn3c2NCc2ccccc2)c1 (stereo not drawn)	-17	-22	/	44	/
COc1ccc(-c2ccc(CN3C(C(C)C)C(=O)N(Cc4cn(CCC5OCCCO5)nn4)CCS3(=O)=O)cc2)cc1OC (stereo not drawn)	/	/	-17	/	7
C[C@H]1CN([C@@H](C)CO)C(=O)c2c(c3ccccc3n2C)-c2ccccc2CO[C@H]1CN(C)C(=O)Nc1cccc(F)c1	/	/	47	/	29
Cc1ccc2c(c1)c1c3n2CC(=C2C(=O)OC(C)(C)OC2=O)NC3CCC1 (stereo not drawn)	-12	28	-6	43*	1
CC(C)CCC(C(=O)NC(C)c1ccccc1)C(=O)NC(C)c1ccccc1 (stereo not drawn)	-22	14	-4	43*	3
C[C@@H]1COc2cccc(NCCCN3CCOCC3)c2S(=O)(=O)N1	/	/	-12	/	6
CCc1ccc(S(=O)(=O)/N=C2\C=C(Nc3cccc(C(=O)O)c3)C(=O)c3ccccc32)cc1	-7	-13	0	46*	0
Cc1c(CNC(=O)c2c([N+](=O)[O-])cnn2C)cnn1C	7	-16	20	24	2
Cc1cccc(Nc2nc(-c3c(C)nc4ccccn34)cs2)c1	43*	70*	48	32	0
COC(Cn1c2c(c3cc(C)ccc31)CCCC2NCc1ccccc1)OC (stereo not drawn)	/	/	-50	/	12
CCOc1cc(/C=C2\NC(=O)NC2=O)ccc1OC(C)C(=O)O (stereo not drawn)	-6	-12	5	42*	0
C[C@H](NC(=O)c1ncn2c1C(=O)NC[C@H]2C)c1ccccc1	/	/	-11	/	1
CCCCN(CCCC)Cc1ccc(C(=O)NNC(=O)Nc2ccccc2)o1	8	-19	-9	13	7
COC(=O)[C@]12C[C@H](CC(=O)N3CCCCC3)C(=O)N(Cc3ccc4c(c3)OCO4)C1=C[C@H](COCc1ccccc1)O[C@@H]2C	/	/	-13	/	-1
Cc1c(C(=O)NCc2ccc(F)cc2)oc2ccc(S(=O)(=O)N3CCOCC3)cc12	-21	-15	48	12	20
CCc1noc(C)c1C(=O)Nc1nc(-c2ccc(OC)c(OC)c2)cs1	-18	-7	41	61*	8
